Experiments:
Assay type in all cases: functional
Settings in all cases: route intraperitoneal
Rattus norvegicus [1] = test: Hyperglycemic activity in rat assessed as blood glucose level per 100 ml at 70 mg/kg, ip after 90 mins
Outline: (§1)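 Narcotized rats, six per experiment; blood sugar measured before and 90 min after intraperitoneal dosing (70 and 100 mg/kg used in study). Glucose determined by o-toluidine reaction in acid medium. Values are mean of six rats ± 2 s. Classed hyper- or hypoglycemic by Student's t test, before vs after, when α < 0.01.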

Rattus norvegicus [2] = test: Hypoglycemic activity in rat assessed as blood glucose level per 100 ml at 70 mg/kg, ip after 90 mins; outline: as §1
Rattus norvegicus [3] = test: Effect on blood glucose level per 100 ml in rat at 70 mg/kg, ip after 90 mins; outline: as §1

Row | Compound | Activity (Rattus norvegicus [1]) [mg] | Activity (Rattus norvegicus [2]) [mg] | other results
1 | CCOc1ccc(S(=O)(=O)NC(N)=O)c(C)c1 | 103 |  | 
2 | CCCCNC(=O)NS(=O)(=O)c1ccc(OCCC)cc1C |  | 130 | 
3 | CCCNC(=O)NS(=O)(=O)c1ccc(OC)cc1C | 135 |  | 
4 | CNC(=O)NS(=O)(=O)c1ccc(OC)cc1C | 142 |  | 
5 | CCCCCOc1ccc(S(=O)(=O)NC(=O)NCCCC)c(C)c1 | 79 |  | 
6 | CCCCNC(=O)NS(=O)(=O)c1ccc(OCC)cc1C |  | 114 | 
7 | COc1ccc(S(=O)(=O)NC(=O)NCc2ccccc2)c(C)c1 |  | 104 | 
8 | CCCCOc1ccc(S(=O)(=O)NC(=O)NC)c(C)c1 | 96 |  | 
9 | CCNC(=O)NS(=O)(=O)c1ccc(OC)cc1C | 135 |  | 
10 | COc1ccc(S(=O)(=O)NC(N)=O)c(C)c1 | 97 |  | 
11 | CCCCNC(=S)NS(=O)(=O)c1ccc(C)cc1C |  | 119 | 
12 | CCCCOc1ccc(S(=O)(=O)NC(=S)NC)c(C)c1 |  | 77 | 
13 | CCCCNC(=S)NS(=O)(=O)c1ccc(NC(C)=O)cc1C |  | 116 | 
14 | CCCCNC(=O)NS(=O)(=O)c1ccc(OC)cc1C |  |  | Activity (Rattus norvegicus [3]): 114 mg
15 | COc1ccc(S(=O)(=O)NC(=S)NCc2ccccc2)c(C)c1 |  | 97 | 
16 | CCCCNC(=S)NS(=O)(=O)c1ccc(OCC)cc1C |  | 99 | 
17 | CCCCNC(=O)NS(=O)(=O)c1ccc(OCCCC)cc1C | 113 |  | 
18 | CCCCNC(=O)NS(=O)(=O)c1ccc(C)cc1C |  | 102 | 
19 | CCCNC(=S)NS(=O)(=O)c1ccc(OC)cc1C | 153 |  | 
20 | CCCCNC(=O)NS(=O)(=O)c1ccc(NC(C)=O)cc1C |  | 112 | 
21 | CCCCNC(=S)NS(=O)(=O)c1ccc(OCCC)cc1C | 160 |  | 
22 | CCCCCOc1ccc(S(=O)(=O)NC(=S)NCCCC)c(C)c1 |  | 129 | 

Reference: ChEMBL document CHEMBL3243949, “Discriminant--analytical investigation on the structural dependence of hyperglycemic and hypoglycemic activity in a series of substituted o-toluenesulfonylthioureas and o-toluenesulfonylureas” (1979)
